Assay results collected from several papers.
Lines come from different studies, so protocols differ.
Target: Sodium-dependent dopamine transporter (SLC6A3, Homo sapiens, UniProt Q01959)

Structure (SMILES) | read-out | mode | method | cell line | concentration | inhibition [%]
Oc1cccc(Nc2nc(-c3ccc(F)cc3F)cs2)c1 | cell-free assay |  |  |  | 10 µM | 49.8
Clc1ccc(C(c2ccccc2)c2nnnn2CCCN2CCC(CCCc3ccccc3)CC2)cc1 (stereo not drawn) | transporter uptake | inhibitor |  | HEK293 | 1 µM | 89.6
COc1cc(NC(C)=O)c(Cl)cc1C(=O)Nc1nccs1 | cell-free assay |  |  |  | 10 µM | 5.5
Cc1cc(-c2nc(CN3CCNCC3)no2)cc2c1C(=O)N(Cc1ccc(OC(F)(F)F)cc1)C2 | ligand displacement |  | radioligand |  | 10 µM | 44
N#Cc1cc(Cn2c(N3CCCC3)nc3ccccc32)ccc1F | ligand displacement |  |  |  | 10 µM | 19.3
Nc1ccc(-c2ccncc2)cc1NC(=O)N1CCCC1 | ligand displacement |  | radioligand |  | 10 µM | 21
CCCNc1nc2ccccc2n1Cc1ccc(Cl)cc1 | ligand displacement |  |  |  | 10 µM | 24.3
Fc1ccc(C(c2ccc(F)cc2)c2nnnn2CCCCN2CCN(CCCc3ccccc3)CC2)cc1 | transporter uptake | inhibitor |  | HEK293 | 1 µM | 56.2
CCN(Cc1ccccc1C(F)(F)F)C(=O)C1CCN(S(=O)(=O)c2ccc3[nH]ncc3c2)CC1 | ligand displacement |  | radioligand |  | 10 µM | 39
CCN(CC)c1ccc(C2Nc3ccc(C(=O)c4ccccc4)cc3NC3=C2C(=O)CC(C)(C)C3)cc1 (stereo not drawn) | ligand displacement |  | radioligand |  | 10 µM | 69
Clc1ccc(C(c2ccc(Cl)cc2)c2nnnn2CCCCN2CCN(Cc3ccccc3)CC2)cc1 | transporter uptake | inhibitor |  | HEK293 | 1 µM | 91.7
O=C1N=C(N2CCCCN2)S/C1=C\c1ccc(F)cc1O | ligand displacement |  | radioligand |  | 10 µM | < 10
